# Source: PubChem (several laboratories)
# Shown are actives, neighbours in structure and some others; about 1.3% of the full set was active somewhere.
# Rpn11 inh: blocks the human proteasome subunit Rpn11. human 26S proteasome, Ub4-pepOG fluorescence polarization; 20S core pre-blocked with epoxomicin. O00487. inhibition, % at 20 µM. 360,000 tested, 0.59% active;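 active = inhibition at 20 µM, scaled to each plate's controls, above about 33%, limit read from the data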
# Xi reactivation: X-chromosome reactivation activator; XiGFP mouse fibroblasts, % GFP-positive cells imaging, 3 d; cells co-treated with 5-aza-dC sensitizer; scaled so ellipticine positive control = 100%; activation, % at 7.58 µM; 360,000 tested, 0.055% active; AID 743238;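 active = mean normalized replicate activation at least 10% and every replicate at or above 10%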;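 also: 0% = median of on-plate neutral control wells and 100% = ellipticine 6 µM median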
#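 Assay system: SV40-immortalized XiGFP fibroblast cells, line 68-5-11; buffer or medium: DMEM plus 5-aza-dC sensitizer; compound: one concentration, pinned; timing: compounds 3 days, fix/stain 15 min at room temperature; benchmarks: positive control ellipticine, 6 µM final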
# aDG glyco act: alpha-DG glycosylation activation; Pro5-aDG cells, alpha-DG glycosylation AlphaScreen (IIH6); 0% Pro5, 100% B10-LARGE cell signal; activation, % at 10 µM; 360,000 tested, 0.22% active;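 active = activation of at least 8% versus controls, or a plate z-score of at least 8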;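 also: Pro5 are CHO cells carrying HIG-tagged alpha-DG that lacks glycosylation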
# TPT1 inh: blocks Candida albicans tRNA 2'-phosphotransferase; AID 1962; 300,000 tested, 0.81% active; recombinant caTPT1, FP RNA substrate dephosphorylation; inhibition, % at 5 µM;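 active = inhibition above the mean of all tested compounds plus 3 SD, set per screening campaign, cut at about 24% in these data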;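 also: plate controls were DMSO alone for no effect and ferristatin control at 100 nM for full effect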
# CSN inh: CSN deneddylation inhibition. 360,000 tested, 0.38% active. Q92905. inhibition, % at 12.5 µM. Purified CSN, SCF-Nedd8-OG deneddylation, fluorescence polarization;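 active = pattern-corrected inhibition above about 35%, with an unprinted fluorescence ratio check between 0.5 and 1.5, limit read from the data, passing the limit was not always enough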;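 also: 0% = enzyme with substrate and 100% = substrate without enzyme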
#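 Assay system: Purified human Csn5 enzyme expressed in HEK293T cells | Amount: Enzyme 0.24 nM | Measured by: Fluorescence polarization readout | Medium: Tris/NaCl/DTT buffer, pH 7.5 | Compound dosing: One concentration, 12.5 µM, 0.25% DMSO | Times: 90 min incubation of compound, enzyme and substrate at room temperature | Control set: no-enzyme wells high, enzyme-with-substrate wells low | Read-out: % inhibition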
# HNF4A DNA FP: change in binding of human HNF4 alpha to DNA | activity change, % at 10 µM | 360,000 tested, 0.3% active | P41235 | HNF4a-FITC DNA binding, fluorescence polarization, 1 h; in the data active = activity change above about 30%, passing the limit was not always enough
# Target sequence (P41235 whole entry, looked up): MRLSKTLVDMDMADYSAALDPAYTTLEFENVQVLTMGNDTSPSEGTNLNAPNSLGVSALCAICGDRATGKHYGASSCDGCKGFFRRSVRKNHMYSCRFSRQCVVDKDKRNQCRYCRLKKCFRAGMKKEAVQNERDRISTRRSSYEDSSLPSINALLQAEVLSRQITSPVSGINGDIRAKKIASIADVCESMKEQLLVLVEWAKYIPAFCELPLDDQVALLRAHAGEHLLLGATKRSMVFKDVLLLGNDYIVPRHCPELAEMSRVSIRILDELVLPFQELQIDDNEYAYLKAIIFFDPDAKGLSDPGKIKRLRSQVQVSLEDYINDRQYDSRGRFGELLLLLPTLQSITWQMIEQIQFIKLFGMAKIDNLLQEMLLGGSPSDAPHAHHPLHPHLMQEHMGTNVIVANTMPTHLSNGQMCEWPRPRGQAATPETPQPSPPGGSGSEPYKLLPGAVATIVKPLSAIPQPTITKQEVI
# * marks the source's active call; other numbers are inactive results; x = no result shown.
SMILES,Rpn11 inh,Xi reactivation,aDG glyco act,TPT1 inh,CSN inh,HNF4A DNA FP
Cn1c(=N)n(CC(=O)c2ccc(Br)s2)c2ccccc21,-6,x,13*,-2,2,-3
COc1ccc2c(CN3CCN(c4ccccc4F)CC3)cc(=O)oc2c1,-4,0,0,x,100*,-2
Cc1ccc(Nc2cccccc2=O)cc1,-9,x,0,-2,4,-1
CC(OC(=O)c1cccc(Cl)c1)C(=O)NC1CCCCC1C (stereo unspecified),2,0,0,0,57*,6
COc1ccc(S(=O)(=O)Nc2ccc3c(c2)C(=O)N([C@H](C)CO)C[C@@H](C)[C@H](CN(C)Cc2ccc(Oc4ccccc4)cc2)O3)cc1,x,-1,x,x,x,x
CC[C@]12c3[nH]c4ccc(Cl)cc4c3CCN1C(=O)[C@@H](CC(=O)NCCN1CCOCC1)C[C@@H]2C(=O)N1CCN(C(=O)c2ccco2)CC1,1,0,0,x,95*,-1
CCc1cc(=O)oc2c3c(cc(OCC(=O)Nc4cccnc4)c12)OC(C)(C)CC3,0,x,0,0,1,5
Nc1nc(C(F)(F)F)cc(=O)[nH]1,1,0,0,-2,0,4
COC(=O)c1ccc(C2SCC(=O)N2Cc2ccccc2)cc1 (stereo unspecified),-9,x,0,4,1,4
CCN=C1NN=C(c2ccc(C)cc2)CS1,41*,x,2,20,3,14
C[C@H](CO)N1C[C@H](C)[C@@H](CN(C)S(C)(=O)=O)Oc2cc(-c3ccc(F)cc3)ccc2S1(=O)=O,x,1,x,x,x,x
CC(=Cc1ccccc1)C=C1SC(=S)N(CCCC(=O)Nc2ccc(C(=O)O)cc2)C1=O,16,0,0,x,14,6
Cc1ccnc(SCc2ccc(C(=O)O)cc2)n1,-3,0,0,2,2,69*
Cc1ccc(N(C(=O)Nc2ccccc2)C2=NCC(C)S2)cc1 (stereo unspecified),-1,x,1,-1,0,33*
C#CCOCCOCCOCCNc1nc(N2CCN(C(=O)CCCCCCCCCCNC(=O)Cn3cc(CCCCCN)nn3)CC2)nc(N2CCN(C(=O)CCCCCCCCCCNC(=O)[C@H]([C@@H](C)CC)n3cc(CCCCN=C(N)N)nn3)CC2)n1,41*,x,0,-3,100*,117
Cc1cccc(C(=O)NCCNc2nc3cc(C)c(C)cc3cc2C)c1,0,0,1,2,6,60*
CCCCNC(=O)c1ccc(N2CCOCC2)c(NS(=O)(=O)c2ccc(OC)cc2)c1,-1,x,0,2,-1,6
COC(=O)c1ccc(C)c(NC(=O)CCSc2ccc(Cl)cc2)c1,-2,x,0,-4,5,95*
COC(=O)C[C@@H]1C[C@@H]2c3cc(NC(=O)Nc4ccc(OC)cc4)ccc3O[C@@H]2[C@@H](CO)O1,x,0,x,x,x,x
O=C(NCc1cc(C(F)(F)F)ccc1Cl)c1cccc2c1C(=O)c1ccc(N3CCCCC3)cc1S2(=O)=O,x,0,0,x,55*,73
CC1CC(=O)Nc2ccccc2N1S(=O)(=O)c1ccccc1 (stereo unspecified),0,x,0,2,-1,-1
Nc1c(C(=O)N/N=C/c2ccc(Cl)cc2)cnn1-c1ccccc1,-2,0,0,1,119*,2
CCCc1ccc(Oc2cc(C)nc(N3CCOCC3)n2)cc1,-1,x,0,1,94*,3
Cc1cccc(C)c1NC(=O)C(c1ccccc1F)n1c(=O)c(-c2ccco2)nc2ccccc21 (stereo unspecified),x,0,0,x,23,45*
COC(=O)c1ccc(-c2ccco2)n1Cc1ccccc1Cl,7,x,0,-1,49*,2
SMILES,Rpn11 inh,Xi reactivation,aDG glyco act,TPT1 inh,CSN inh,HNF4A DNA FP
COc1cccc(-c2ccc3c(c2)[C@@H]2[C@@H](CCN2C(=O)Cc2ccncc2)[C@@H](CO)N3)c1,x,0,x,x,x,x
Cc1c(S(=O)(=O)N2CCCCC2)c(=O)n(C)c(=O)n1C,-11,0,0,-5,64*,5
CN1CCC[C@@H]1CCNC(=O)c1cccc2c1C(=O)c1ccc(N3CCCC3)cc1S2(=O)=O,x,0,0,x,27,63*
Cc1cc(N2CCN(c3ccc(C(F)(F)F)cc3[N+](=O)[O-])CC2)c2ccccc2n1,-3,0,1,1,6,2
CC1CCCC(C)N1C(=O)CSc1nc(N)cc(N)n1 (stereo unspecified),-4,0,0,1,1,53*
CCCNC(=O)[C@@H]1[C@@H](CO)[C@@H]2Cn3c(ccc(-c4ccccc4)c3=O)[C@@H]2N1C(=O)C1CCC1,x,1,x,x,x,x
C[C@@H]1CCCCO[C@H](CN(C)S(=O)(=O)c2ccc(F)cc2)[C@@H](C)CN([C@H](C)CO)C(=O)c2cc(NC(=O)c3ccncc3)ccc2O1,x,0,x,x,x,x
Cc1oc(-c2ccccc2Cl)nc1CN1CCCC1c1ccc(F)cc1 (stereo unspecified),10,0,0,3,3,7
COc1cccc(-c2ccc3n(c2=O)C[C@@H]2[C@@H](CO)[C@H](C(=O)N(C)C)N(C(=O)C4CCCC4)[C@H]32)c1,x,0,x,x,x,x
Cc1nc(Nc2ccc(Cl)cc2Cl)sc1C(=O)Nc1ccccc1,6,0,1,-3,-1,-1
CCOc1ccc(N2CC(C(=O)OC)CC2=O)cc1 (stereo unspecified),-4,x,0,-1,31,50*
COc1ccc2c3c([nH]c2c1)[C@@H](CO)N(S(=O)(=O)c1cn(C)cn1)CC31CCN(CC2CC2)CC1,x,0,x,x,x,x
O=C(Cc1ccccn1)NCC[C@H]1CC[C@H](NS(=O)(=O)c2ccc(F)cc2)[C@@H](CO)O1,x,0,x,x,x,x
Cc1cccc(C)c1NC(=O)C(c1ccc(-c2ccccc2)cc1)n1c(=O)c(-c2ccco2)nc2ccccc21 (stereo unspecified),x,0,0,x,44*,21
CCC(=O)N1C[C@@H](C)[C@@H](OC)CN(C)C(=O)c2cc(NS(C)(=O)=O)ccc2OC[C@@H]1C,x,0,x,x,x,x
CC(=O)Nc1ccc2c(c1)CC(=O)N(C)C[C@@H](C)[C@@H](CN(C)C(=O)NC(C)C)O2,x,0,x,x,x,x
O=C(COC(=O)c1ccc([N+](=O)[O-])s1)Nc1ncc(C(F)(F)F)cc1Cl,25,0,0,10,38*,13
